Test results from paper PMC6125788 (Molecular pharmaceutics, 2018).

What was measured:
A375 cells [1] = assay: Cellular uptake by flow cytometry in A375 cells; assay type: cell-based, human; conditions: free cRGDfK 10 μM
Procedure, shortened: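 A375 cells grown in DMEM with 10% FBS and 1% penicillin/streptomycin at 37 °C, 5% CO2. Cells were exposed to untargeted or RGD-targeted PEG-IR700 conjugate for 4 h, with or without free cRGDfK (10 μM). They were then trypsinized to single cells, and cell-associated fluorescence was read by flow cytometry.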

A375 cells [2] = assay: Phototoxicity and dark toxicity, Alamar Blue assay; assay type: cell-based, human; conditions: no irradiation, up to 1000 nM of IR700 equiv.
Procedure, shortened: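 A375 cells were incubated overnight at 37 °C with free IR700 or PEG-IR700 conjugates at increasing concentrations (IR700 equiv.). Cells were then washed with fresh medium and kept unirradiated, as dark controls for the 660 nm photo-irradiation arm. Viability was measured 24 h later by Alamar Blue (4 h, fluorescence Ex 540/Em 590 nm); N = 4.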

Row | Compound | effect of free peptide on uptake of RGD-8PEG-IR700 (A375 cells [1]) | cytotoxicity in dark (A375 cells [2])
1 | N=C(N)NCCC[C@@H]1NC(=O)[C@H](CCCCN)NC(=O)[C@@H](Cc2ccccc2)NC(=O)[C@H](CC(=O)O)NC(=O)CNC1=O [cRGDfK] | dramatically reduce the uptake | –
2 | C[Si](C)(CCC[N+](CCCS(=O)(=O)[O-])(CCCS(=O)(=O)[O-])CCCS(=O)(=O)[O-])O[Si]1(O[Si](C)(C)CCC[N+](CCCS(=O)(=O)[O-])(CCCS(=O)(=O)[O-])CCCS(=O)(=O)[O-])n2c3c4ccccc4c2N=C2N=C(N=c4c5ccccc5c(n41)=NC1=NC(=N3)c3ccccc31)c1cccc(OCCCOC(=O)NCCCCCC(=O)ON3C(=O)CCC3=O)c12.[Na+].[Na+].[Na+].[Na+] (centres unmarked) [IR700, IRDye 700DX] | – | no dark toxicity
